Compound activity (PubChem)
STAT1 act: increases IFN-gamma driven STAT1 reporter signal | 2.6% of 200,000 active | AID 932 | activation (% of control), % at 5.5 µM | NIH 3T3 STAT1-luciferase reporter, luminescence; 100% = IFN-gamma alone, no compound;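 active = activation above the screen-wide mean activation plus 3 SD, cut at about 130% in these data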;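 note: raw ratio to IFN-gamma control signal so 100% means no change and 0% no light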
APP 5'UTR act: activates APP 5'UTR luciferase reporter | activation, % at 2 µM | SH-SY5Y APP 5'UTR luciferase reporter, luminescence; zero percent = DMSO vehicle wells | 1% of 190,000 active | AID 1276;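 active = activation above a set limit, based on mean plus 3 SD of controls, cut at about 140% in these data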
STAT3 blocker: STAT3 signaling inhibition | inhibition, % at 5.5 µM | 0.89% of 190,000 active | U3A cells, IL-6 STAT3-luciferase reporter, luminescence; host cell line lacks STAT1;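 active = inhibition above the mean inhibition across all screened compounds plus 3 SD, cut at about 44% in these data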;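 note: 0% = DMSO only wells and 100% = 100 µM nifuroxazide control wells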
STAT1 blocker: STAT1 signaling inhibition; NIH 3T3 STAT1-luciferase reporter, IFN-gamma, luminescence; inhibition, % at 5.5 µM; 0.35% of 200,000 active; AID 920;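 active = inhibition above a set limit, the mean inhibition across all tested compounds plus 3 SD, cut at about 34% in these data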;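 note: 0% = IFN-gamma with DMSO and 100% = IFN-gamma with 300 µM nifuroxazide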
NF-kB neuron act: raises NF-kB expression in human neuronal cells. fold change at 12.5 µM. 1.6% of 190,000 active. AID 1239. NF-kB reporter expression; stronger effect = higher value; in the data active = fold change above about 3.3
STAT3 act: STAT3 signaling activation; U3A cells, IL-6 STAT3-luciferase reporter, luminescence; 100% = signal with IL-6 EC80 alone; AID 871; 0.91% of 190,000 active; activation (% of control), % at 5.6 µM;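 active = activation above the screen-wide mean of compound activation plus 3 SD, cut at about 130% in these data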;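 note: 0% = background luminescence of wells with medium and substrate only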
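Test system: human U3A cells carrying STAT3-luciferase construct; control set: IL-6-only wells as 100% reference; timing: compound pre-incubation 1 h before IL-6, then 6 h stimulation at 37 °C; also added: IL-6 stimulus at 33 ng/mL final; evaluation: % activation versus median of IL-6-stimulated wells; detection: reporter luminescence signal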
Active calls of the source: *. Only some compounds are listed: those with a hit (about 5.1% of all), similar ones and a draw of the others.

SMILES	STAT1 act	APP 5'UTR act	STAT3 blocker	STAT1 blocker	NF-kB neuron act	STAT3 act
c1ccc(-c2ccc(-c3csnn3)cc2)cc1	132*	8	-4	-36	2.1	112
O=C(Nc1ccc(N2CCOCC2)c([N+](=O)[O-])c1)c1ccco1	132*	30	0	-38	1.8	104
O=C(NCCc1ccccc1)c1cccs1	142*	77	7	-45	3.2	94
CC(C)n1nnnc1SCC(=O)c1ccc2c(c1)OCCO2	112	156*	6	-14	2.2	98
Cc1nn(C)c(C)c1S(=O)(=O)NC1CCCC1	107	10	-3	-8	1.1	105
O=C(c1ccccc1C(=O)N(c1ccccc1)c1ccccc1)N1CCCCC1	100	10	14	0	1.3	95
CCOc1cc(/C=N/Nc2cccc(C(=O)O)c2)ccc1OC(=O)c1ccccc1	28	39	55*	77*	12*	56
O=C(/C=C/c1ccc2c(c1)OCCCO2)c1ccccc1O	128	216*	-8	-31	3.6*	107
Fc1ccc(-c2nc3c(Cl)cc(C(F)(F)F)cn3c2Cl)cc1	110	-2	-36	-11	2.1	134*
COc1ccc(-c2ccccc2)cc1NCc1ccc(OC)c(OC)c1	102	5	-4	-3	1.3	105
COc1ccc(OCC(=O)N2N=C(C(F)F)CC2(O)C(F)F)cc1 (stereo not given)	97	-4	1	3	1.3	100
O=C1OC2(CCCCC2)OC(=O)C1=CNc1ccc2c(c1)OCO2	114	1	7	-15	1.4	104
Cc1ccccc1C(=O)Nc1ccc(Br)cn1	134*	111	15	-37	3.8*	96
CCCSc1nc(C)c2cc(C)cc(C)c2n1	89	-3	0	12	0.98	98
CCCCOC(=O)Nc1ccc(N(C)C)cc1	144*	171*	-11	-50	4*	107
COc1ccc(N2CCN(C(=O)CSc3nc4[nH]ncc4c(=O)n3-c3ccc(Br)cc3)CC2)cc1	80	-2	4	20	3.3*	98
COc1ccc(-c2cn[nH]c2N)cc1	96	3	-2	3	1.1	102
COc1ccc(CCNc2nc(C)nc3c2oc2ccccc23)cc1OC	85	20	34	16	0.46	72
CCOc1ccc2nc(SCC(=O)N(C)C3CCS(=O)(=O)C3)[nH]c2c1 (stereo not given)	103	0	-1	-3	1.3	105
O=C(O)C1Cc2[nH]cnc2C(c2cccc([N+](=O)[O-])c2)N1 (stereo not given)	106	4	-1	-7	1.2	106
CC(=O)Nc1ccccc1NC(=O)c1ccccc1	99	9	3	-1	1	103
Cc1noc(C)c1COC(=O)CCCc1c[nH]c2ccccc12	88	-17	-32	14	1.2	134*
COc1ccc(-c2cc3ncc(C(C)=O)c(C)n3n2)cc1	135*	141*	20	-37	2.8	87
O=S(=O)(NCC1CCCO1)c1cnc(Cl)c(Br)c1 (stereo not given)	99	-9	-9	1	1.2	106
CCc1c(-c2ccccc2)nc2nc(C)c(C)nn12	102	-4	24	-2	1.3	87
SMILES	STAT1 act	APP 5'UTR act	STAT3 blocker	STAT1 blocker	NF-kB neuron act	STAT3 act
NC(=O)c1ccc(/C=N/O)nc1	103	14	-3	-5	0.94	104
O=C(C[n+]1ccc(-c2nnc3n2CCC3)cc1)c1ccc(Cl)cc1	96	-1	3	4	0.88	101
CCC(=O)N1CCN(c2ccc(NC(=O)c3ccc([N+](=O)[O-])o3)cc2)CC1	129*	-48	23	-35	0.78	85
O=C(Nc1ccc(N2CCN(C(=O)c3ccc(Cl)cc3)CC2)cc1)c1ccc([N+](=O)[O-])o1	139*	-96	-2	-46	0.15	106
O=C(NCc1ccco1)c1cccs1	98	24	-12	2	1.3	112
O=C(Nc1ccc2c(c1)CCC2)c1ccc(Cl)nc1	163*	96	-28	-71	4*	137*
CCn1cc([N+](=O)[O-])c(C(=O)Nc2cc(C)on2)n1	102	7	0	-2	1.1	103
COc1ccc(Cn2nnnc2C(c2ccc(N(C)C)cc2)N2CCC(C(N)=O)CC2)cc1 (stereo not given)	99	2	3	1	1.3	101
COc1cccc(-c2nnc3n2N=C(c2cc(OC)ccc2OC)CS3)c1	103	9	-1	-4	1.1	105
O=C(NCc1cccs1)c1cc(-c2ccccc2)on1	124	85	-3	-26	2.9	105
N/C(=N\OC(=O)CCc1ccccc1)c1ccccc1Cl	141*	33	10	-44	1.2	99
COc1cc(/C=N/NC(=O)c2cccnc2)ccc1OCC(=O)Nc1ccccc1Cl	136*	-1	-3	-39	0.87	104
CCN(CC)S(=O)(=O)c1ccc(C)c(C(=O)Oc2cccc(-c3cnc4ccccc4n3)c2)c1	105	96	-12	-3	1.3	108
Cc1ccc(NC(=O)c2ccccc2)cc1	135*	97	2	-40	3.5*	100
Clc1cccc(Cl)c1CSc1cc2c(nn1)-c1ccccc1CC2	110	-4	7	-11	1.3	95
CCOCCc1nnc(NC(=O)Cc2c(F)cccc2Cl)s1	87	-21	5	14	1.2	98
O=C(Nc1nnc(-c2cccs2)s1)C1CC1	130*	27	1	-34	1.7	101
c1ccc(-c2ccc(-c3nc(-c4ccncc4)no3)cc2)cc1	136*	177*	12	-37	6.8*	94
c1ccc(-c2csc3ncnc(NCC4COc5ccccc5O4)c23)cc1 (stereo not given)	64	-19	84*	38*	1.2	31
CCc1nnc(NC(=O)c2cccc(OC)c2)s1	137*	101	18	-40	2.7	86
Cc1cccc(/C=C2\CCC(=C3SCCCS3)C2=O)c1	90	172*	26	11	2.4	84
CCOC(=O)c1c(C)oc2c1c(C(c1cccnc1)N1CCCCC1)c(O)c1ccccc12 (stereo not given)	101	79	-30	-1	6.6*	131
Nc1ccc(-c2nc3ccc(N)cc3o2)cc1	125	16	4	-27	2.4	100
COc1cc(NC(=O)c2cccc(Br)c2)nc(OC)n1	123	43	9	-28	1.9	96
Cc1ccc(/C(N)=N/OC(=O)CCc2ccccc2)cc1	121	45	7	-24	2	104
Cc1nnc(SCc2nnc(-c3ccccc3Br)o2)n1-c1ccccc1	95	8	-4	5	0.98	106
Cc1ccc(-n2nc3ccc(NC(=O)C(C)C)cc3n2)cc1	135*	194*	22	-40	3.2	85
CCN1C/C(=C/c2ccc(N3CCOCC3)cc2)C(=O)/C(=C/c2ccc(N3CCOCC3)cc2)C1	103	-7	-6	-3	5.3*	111
CC(C)Nc1nc(NC(C)C)nc(SCCOC(=O)Nc2ccc(Cl)cc2Cl)n1	88	14	6	13	1.1	98
